Source: ChEMBL document CHEMBL4689842, “EUbOPEN Chemogenomics Library wave 1” (2021)

System: HEK-293T
Test: Multiplex assay against HEK293T;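 for Population Tubulin-Different-Phenotype (%): share of the cells with healthy nuclei that show this phenotype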
Format: toxicity, cell-based
Conditions: human
Outline: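 Imaging took place on a CQ1 microscope at 37°C and 5% CO2 once compound had been added to live cells stained at seeding with Hoechst33342, BioTracker Green Microtubule Cytoskeleton Dye, MitoTracker Red and Annexin V Alexa Fluor 680. CellPathfinder machine-learning gating classed cells as Hoechst high-intensity objects or normal cells, classed normal cells as having healthy, pyknosed or fragmented nuclei, and classed pyknosed cells as mitotic or apoptotic. Tubulin, mitochondrial-mass and membrane-permeability phenotypes are per cents of the healthy-nucleus cells.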

[1] = 12 h, 1 µM, compound concentration 1 uM, replicate 1
[2] = 12 h, 1 µM, compound concentration 1 uM, replicate 2
[3] = 12 h, 10 µM, compound concentration 10 uM, replicate 1
[4] = 12 h, 10 µM, compound concentration 10 uM, replicate 2
[5] = 24 h, 1 µM, compound concentration 1 uM, replicate 1
[6] = 24 h, 1 µM, compound concentration 1 uM, replicate 2
[7] = 24 h, 10 µM, compound concentration 10 uM, replicate 1
[8] = 24 h, 10 µM, compound concentration 10 uM, replicate 2

CC(C)(C)c1cnc(CSc2cnc(NC(=O)C3CCNCC3)s2)o1 [BMS-387032]
Population Apoptotic (%) [1]: 25% | Population Fragmented Nuclei (%) [1]: 21% | Population Healthy Nuclei (%) [1]: 51% | Population Hoechst High Intensity Objects (%) [1]: 19% | Population Membrane Permeable-Phenotype (%) [1]: 3% | Population Mitochondria Different-Phenotype (%) [1]: 8% | Population Mitotic Cells (%) [1]: 74% | Population Normal (%) [1]: 80% | Population Pyknosed Nuclei (%) [1]: 27% | Population Tubulin-Different-Phenotype (%) [1]: 4% | Total Cell Count [1]: 507 | Population Apoptotic (%) [2]: 21% | Population Fragmented Nuclei (%) [2]: 4% | Population Healthy Nuclei (%) [2]: 85% | Population Hoechst High Intensity Objects (%) [2]: 4% | Population Membrane Permeable-Phenotype (%) [2]: 1% | Population Mitochondria Different-Phenotype (%) [2]: 25% | Population Mitotic Cells (%) [2]: 78% | Population Normal (%) [2]: 95% | Population Pyknosed Nuclei (%) [2]: 10% | Population Tubulin-Different-Phenotype (%) [2]: 13% | Total Cell Count [2]: 981 | Population Apoptotic (%) [3]: 23% | Population Fragmented Nuclei (%) [3]: 15% | Population Healthy Nuclei (%) [3]: 51% | Population Hoechst High Intensity Objects (%) [3]: 21% | Population Membrane Permeable-Phenotype (%) [3]: 4% | Population Mitochondria Different-Phenotype (%) [3]: 17% | Population Mitotic Cells (%) [3]: 76% | Population Normal (%) [3]: 78% | Population Pyknosed Nuclei (%) [3]: 33% | Population Tubulin-Different-Phenotype (%) [3]: 27% | Total Cell Count [3]: 549 | Population Apoptotic (%) [4]: 24% | Population Fragmented Nuclei (%) [4]: 2% | Population Healthy Nuclei (%) [4]: 86% | Population Hoechst High Intensity Objects (%) [4]: 10% | Population Membrane Permeable-Phenotype (%) [4]: 1% | Population Mitochondria Different-Phenotype (%) [4]: 42% | Population Mitotic Cells (%) [4]: 75% | Population Normal (%) [4]: 90% | Population Pyknosed Nuclei (%) [4]: 10% | Population Tubulin-Different-Phenotype (%) [4]: 58% | Total Cell Count [4]: 880 | Population Apoptotic (%) [5]: 27% | Population Fragmented Nuclei (%) [5]: 21% | Population Healthy Nuclei (%) [5]: 53% | Population Hoechst High Intensity Objects (%) [5]: 20% | Population Membrane Permeable-Phenotype (%) [5]: 6% | Population Mitochondria Different-Phenotype (%) [5]: 9% | Population Mitotic Cells (%) [5]: 72% | Population Normal (%) [5]: 79% | Population Pyknosed Nuclei (%) [5]: 24% | Population Tubulin-Different-Phenotype (%) [5]: 9% | Total Cell Count [5]: 451 | Population Apoptotic (%) [6]: 22% | Population Fragmented Nuclei (%) [6]: 6% | Population Healthy Nuclei (%) [6]: 87% | Population Hoechst High Intensity Objects (%) [6]: 8% | Population Membrane Permeable-Phenotype (%) [6]: 1% | Population Mitochondria Different-Phenotype (%) [6]: 22% | Population Mitotic Cells (%) [6]: 77% | Population Normal (%) [6]: 91% | Population Pyknosed Nuclei (%) [6]: 5% | Population Tubulin-Different-Phenotype (%) [6]: 17% | Total Cell Count [6]: 934 | Population Apoptotic (%) [7]: 27% | Population Fragmented Nuclei (%) [7]: 16% | Population Healthy Nuclei (%) [7]: 45% | Population Hoechst High Intensity Objects (%) [7]: 23% | Population Membrane Permeable-Phenotype (%) [7]: 1% | Population Mitochondria Different-Phenotype (%) [7]: 34% | Population Mitotic Cells (%) [7]: 72% | Population Normal (%) [7]: 76% | Population Pyknosed Nuclei (%) [7]: 38% | Population Tubulin-Different-Phenotype (%) [7]: 30% | Total Cell Count [7]: 494 | Population Apoptotic (%) [8]: 31% | Population Fragmented Nuclei (%) [8]: 3% | Population Healthy Nuclei (%) [8]: 83% | Population Hoechst High Intensity Objects (%) [8]: 14% | Population Membrane Permeable-Phenotype (%) [8]: 0% | Population Mitochondria Different-Phenotype (%) [8]: 54% | Population Mitotic Cells (%) [8]: 68% | Population Normal (%) [8]: 85% | Population Pyknosed Nuclei (%) [8]: 13% | Population Tubulin-Different-Phenotype (%) [8]: 61% | Total Cell Count [8]: 828

c1ccc2oc(-c3csc(C4CCN(Cc5nc6ncccc6[nH]5)CC4)n3)cc2c1
Population Apoptotic (%) [1]: 23% | Population Fragmented Nuclei (%) [1]: 23% | Population Healthy Nuclei (%) [1]: 39% | Population Hoechst High Intensity Objects (%) [1]: 19% | Population Membrane Permeable-Phenotype (%) [1]: 5% | Population Mitochondria Different-Phenotype (%) [1]: 5% | Population Mitotic Cells (%) [1]: 76% | Population Normal (%) [1]: 80% | Population Pyknosed Nuclei (%) [1]: 37% | Population Tubulin-Different-Phenotype (%) [1]: 7% | Total Cell Count [1]: 599 | Population Apoptotic (%) [2]: 13% | Population Fragmented Nuclei (%) [2]: 4% | Population Healthy Nuclei (%) [2]: 83% | Population Hoechst High Intensity Objects (%) [2]: 4% | Population Membrane Permeable-Phenotype (%) [2]: 1% | Population Mitochondria Different-Phenotype (%) [2]: 21% | Population Mitotic Cells (%) [2]: 86% | Population Normal (%) [2]: 95% | Population Pyknosed Nuclei (%) [2]: 11% | Population Tubulin-Different-Phenotype (%) [2]: 13% | Total Cell Count [2]: 1174 | Population Apoptotic (%) [3]: 17% | Population Fragmented Nuclei (%) [3]: 18% | Population Healthy Nuclei (%) [3]: 54% | Population Hoechst High Intensity Objects (%) [3]: 14% | Population Membrane Permeable-Phenotype (%) [3]: 5% | Population Mitochondria Different-Phenotype (%) [3]: 5% | Population Mitotic Cells (%) [3]: 82% | Population Normal (%) [3]: 85% | Population Pyknosed Nuclei (%) [3]: 26% | Population Tubulin-Different-Phenotype (%) [3]: 4% | Total Cell Count [3]: 511 | Population Apoptotic (%) [4]: 12% | Population Fragmented Nuclei (%) [4]: 6% | Population Healthy Nuclei (%) [4]: 86% | Population Hoechst High Intensity Objects (%) [4]: 3% | Population Membrane Permeable-Phenotype (%) [4]: 2% | Population Mitochondria Different-Phenotype (%) [4]: 10% | Population Mitotic Cells (%) [4]: 87% | Population Normal (%) [4]: 96% | Population Pyknosed Nuclei (%) [4]: 7% | Total Cell Count [4]: 1122 | Population Apoptotic (%) [5]: 20% | Population Fragmented Nuclei (%) [5]: 21% | Population Healthy Nuclei (%) [5]: 50% | Population Hoechst High Intensity Objects (%) [5]: 15% | Population Membrane Permeable-Phenotype (%) [5]: 8% | Population Mitochondria Different-Phenotype (%) [5]: 10% | Population Mitotic Cells (%) [5]: 79% | Population Normal (%) [5]: 84% | Population Pyknosed Nuclei (%) [5]: 28% | Population Tubulin-Different-Phenotype (%) [5]: 13% | Total Cell Count [5]: 538 | Population Apoptotic (%) [6]: 15% | Population Fragmented Nuclei (%) [6]: 5% | Population Healthy Nuclei (%) [6]: 86% | Population Hoechst High Intensity Objects (%) [6]: 6% | Population Membrane Permeable-Phenotype (%) [6]: 4% | Population Mitochondria Different-Phenotype (%) [6]: 12% | Population Mitotic Cells (%) [6]: 84% | Population Normal (%) [6]: 93% | Population Pyknosed Nuclei (%) [6]: 7% | Population Tubulin-Different-Phenotype (%) [6]: 30% | Total Cell Count [6]: 1346 | Population Apoptotic (%) [7]: 16% | Population Fragmented Nuclei (%) [7]: 20% | Population Healthy Nuclei (%) [7]: 60% | Population Hoechst High Intensity Objects (%) [7]: 15% | Population Membrane Permeable-Phenotype (%) [7]: 7% | Population Mitochondria Different-Phenotype (%) [7]: 5% | Population Mitotic Cells (%) [7]: 83% | Population Normal (%) [7]: 84% | Population Pyknosed Nuclei (%) [7]: 19% | Population Tubulin-Different-Phenotype (%) [7]: 7% | Total Cell Count [7]: 500 | Population Apoptotic (%) [8]: 5% | Population Fragmented Nuclei (%) [8]: 11% | Population Healthy Nuclei (%) [8]: 84% | Population Hoechst High Intensity Objects (%) [8]: 3% | Population Membrane Permeable-Phenotype (%) [8]: 6% | Population Mitochondria Different-Phenotype (%) [8]: 2% | Population Mitotic Cells (%) [8]: 95% | Population Normal (%) [8]: 96% | Population Pyknosed Nuclei (%) [8]: 3% | Population Tubulin-Different-Phenotype (%) [8]: 9% | Total Cell Count [8]: 1653
